Measurements gathered from unrelated publications.
Target: Protein-tyrosine kinase 2-beta (PTK2B, Homo sapiens, UniProt Q14289)

| Structure (SMILES) | effect on | technique | tested at | remaining binding [%] |
| --- | --- | --- | --- | --- |
| O=C(NCCCN1CCOCC1)c1ccc(Nc2ncc(Cl)c(-c3ccc(Cl)s3)n2)cc1 | binding | competition with immobilised ligand | 1 µM | 41 |
| O=C(Nc1c[nH]nc1C(=O)NC1CCNCC1)c1cc(F)cc(F)c1 | binding | competition with immobilised ligand | 1 µM | 91 |
| CN(CCCC(F)(F)F)c1nccc(-c2cnn3ncccc23)n1 | binding |  | 1 µM | 100 |
| O=C(NC[C@@H]1[C@H]2CN(C(=O)OCc3cc(C(F)(F)F)cc(C(F)(F)F)c3)C[C@@H]12)c1ccc2[nH]nnc2c1 | cell-free assay | competition with immobilised ligand | 1 µM | 85 |
| CN(C)c1nccc(-c2cnn3ncccc23)n1 | binding |  | 1 µM | 87 |
| FC(F)(F)Oc1cccc(-c2cnc3ccc(-c4ccncc4)nn23)c1 | cell-free assay | competition with immobilised ligand | 5 µM | 76 |
| C[C@H]1CCN(c2nccc(-c3cnn4ncccc34)n2)C1 | binding |  | 1 µM | 100 |
| c1cncc(-c2cccc(Nc3nccc(NC4CCCCC4)n3)c2)c1 | binding | competition with immobilised ligand | 10 µM | 63 |
| CC(C)CC(=O)N1CCc2nc(-c3ccc(Br)cc3)nc(N(C)Cc3ccccc3)c2C1 | cell-free assay | competition with immobilised ligand | 0.1 µM | 100 |
| CNC(=O)[C@@H]1CC[C@@H](n2c(-c3ccc4cnccc4c3)nc3ccc(C(=O)NCc4cccc(C(N)=O)c4)cc32)C1 | binding | competition with immobilised ligand | 1 µM | 99 |
| Nc1cnc(N2CCc3cc(S(=O)(=O)Nc4c(F)cc(Cl)cc4F)cc(N4CCCC4=O)c32)nc1 | cell-free assay | competition with immobilised ligand | 1 µM | 100 |
| O=C(c1ccc(Nc2nccc(-c3cc4ccccc4s3)n2)cc1)N1CCC(N2CCCC2)CC1 | binding | competition with immobilised ligand | 1 µM | 81 |
| N[C@H]1CCN(c2nccc(-c3cnn4ncccc34)n2)C1 | binding |  | 1 µM | 100 |
| C[C@H](c1cccc(C#N)c1)n1cc(Cl)cc(C(N)=O)c1=N | cell-free assay | competition with immobilised ligand | 1 µM | 100 |
| Nc1ncc2c(n1)-c1c([nH]c3ccc(C#CC4CC4)cc13)CCCC2 | binding | competition with immobilised ligand | 1 µM | 98 |
| O=C(c1ccc(Nc2ncc(Cl)c(-c3cc4ccccc4s3)n2)cc1)N1CCC(N2CCCC2)CC1 | binding | competition with immobilised ligand | 1 µM | 40 |
| NS(=O)(=O)c1cc(NC(=O)C2(c3ccccc3Cl)CC2)ccc1Oc1cccc(Cl)c1 | cell-free assay | competition with immobilised ligand | 1 µM | 91 |
| CC1CCCN1c1nccc(-c2cnn3ncccc23)n1 (stereo not drawn) | binding |  | 1 µM | 100 |
| COc1ncc2cc3ccccc3nc2c1C#N | cell-free assay | competition with immobilised ligand | 5 µM | 100 |
| CN(c1nccc(-c2cnn3ncccc23)n1)C1CC1 | binding |  | 1 µM | 100 |
| Cn1cc(Cl)c2c(Oc3c(F)cc(Nc4cc(Cl)nc(N)n4)cc3F)ccnc21 | cell-free assay | competition with immobilised ligand | 0.1 µM | 100 |
